Key:
Type in all cases: functional, cell-based
[1] = system: L1210; test: Growth inhibition in L1210 mouse Leukemia cells for a treatment time of 48 hr; conditions: L1210, 48 h
Summary of the method: (§1)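 L1210 cells in exponential growth, 3–6 × 10^4/mL in Fischer's medium with 10% horse serum, 1% glutamine, 1% antibiotic–antimycotic. Drug added from ethanol dilutions (50 μL per 10 mL), exposure 2, 8, 24 or 48 h. Cells then spun down, resuspended in drug-free medium, counted 48 h after treatment start. IC50 read from percent-of-control count versus concentration plots.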

[2] = system: L1210; test: Growth inhibition in L1210 mouse Leukemia cells for a treatment time of 2 hr; conditions: L1210, 2 h; summary of the method: as §1
[3] = system: L1210; test: Growth inhibition in L1210 mouse Leukemia cells for a treatment time of 24 hr; conditions: L1210, 24 h; summary of the method: as §1
[4] = system: L1210; test: Growth inhibition in L1210 mouse Leukemia cells for a treatment time of 8 hr; conditions: L1210, 8 h; summary of the method: as §1

SMILES	IC50 [1]	IC50 [2]	IC50 [3]	IC50 [4]
CN(CCBr)P(=O)(NCC1OC(n2cc(F)c(=O)[nH]c2=O)CC1O)OCc1ccc([N+](=O)[O-])o1 (stereo not given)	34 nM	1100 nM	108 nM	504 nM
O=c1[nH]cc(F)c(=O)[nH]1 [FLUOROURACIL]	125 nM			
